The whole screen tested about 330,000 compounds, of which about 55 (0.02%) were called active.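 Rule for the calls: active = highest replicate inhibition of at least 40%; inactive = the rest.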 The list comes from a sample in which actives are over-represented; it also holds similar structures and randomly drawn compounds.
biological target: Golgi-associated PDZ and coiled-coil motif-containing protein (Homo sapiens) (UniProt Q9HD26); assay: CAL PDZ peptide-binding inhibitors, primary screen, biochemical, fluorescence polarization, Cer-tagged CAL PDZ, HTS (AID 504414); details: purified CAL PDZ, TMR-peptide fluorescence polarization, 1 h; at 20 µM; hits give high values;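 note: plate controls were DMSO neutral control wells for no effect and unlabeled competitor peptide control wells for full effect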
How it was run: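 System: purified tagged CAL PDZ domain construct (CerCALP). Schedule: 1 h incubation at room temperature before polarization reading. Medium: 25 mM sodium phosphate pH 7.4, 150 mM NaCl, TCEP, IgG, Thesit. Read-out: percent inhibition from loss of millipolarization. Measured by: FP readout, S and P plane fluorescence. Probe or stimulus: fluorescent TMR peptide probe.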

Q: `O=C1CSc2ccc(S(=O)(=O)NCc3ccccc3)cc2N1` was tested. Which inhibition did it give?
A: The inhibition was -0.383% (inactive).

Q: `CCC(C)Sc1nc2c(cnn2-c2ccc(F)cc2)c(=O)[nH]1` (stereo unspecified) was tested. Which inhibition did it give?
A: The inhibition was -0.979% (inactive).

Q: For `CC1C(=O)NC(=O)C1c1ccccc1` (stereo unspecified), which inhibition is on record?
A: The inhibition was -1.12% (inactive).

Q: For `COc1ccc(-n2c(O)c(C=NCC(c3ccco3)N3CCCC3)c3ccccc3c2=O)cc1OC` (stereo unspecified), which inhibition is on record?
A: The inhibition was -2.24% (inactive).

Q: With `CN1/C(=c2/s/c(=C3/C(=O)N(c4ccccc4)NC3=Nc3ccccc3)n(C)c2=O)C(C)(C)c2ccccc21` as the compound, how does the inhibition read?
A: The inhibition was 0.46% (inactive).

Q: With `CCOc1ccc(N(CC(=O)Nc2cccc(OC)c2)S(C)(=O)=O)cc1` as the compound, how does the inhibition read?
A: The inhibition was 0.31% (inactive).

Q: For `COc1cc(-c2nc(S(=O)(=O)c3ccc(Cl)cc3)c(N(C)C)o2)cc(OC)c1OC`, which inhibition is on record?
A: Its inhibition is -0.274% (inactive).

Q: For `COc1ccc(CNC(=O)CSc2n[nH]c(N)n2)cc1OC`, which inhibition is on record?
A: Its inhibition is -2.17% (inactive).

Q: With `CC1CCCN(S(=O)(=O)c2ccc(-c3ccc(=O)[nH]n3)o2)C1` (stereo unspecified) as the compound, how does the inhibition read?
A: The inhibition was -2.4% (inactive).

Q: How did the inhibition turn out when `Cc1ccccc1NC(=O)CCOc1ccccc1` was run?
A: Its inhibition is -0.379% (inactive).

Q: How did the inhibition turn out when `COc1ccccc1C(=O)NCCC(=O)NC1=NCCS1` was run?
A: The inhibition was 0.112% (inactive).

Q: How did the inhibition turn out when `COc1ccc(Cl)cc1S(=O)(=O)N1CCC(O)(c2ccc(Cl)cc2)CC1` was run?
A: Its inhibition is 0.846% (inactive).

Q: Which inhibition does the source give for `O=C(Nc1ccc(F)c([N+](=O)[O-])c1)C1CCCO1` (stereo unspecified) here?
A: The inhibition was 0.3% (inactive).

Q: `COc1ccc(/C=C/C(=O)NC(=S)N2CCCC(C(N)=O)C2)cc1` (stereo unspecified) was tested. Which inhibition did it give?
A: Its inhibition is -0.891% (inactive).

Q: How did the inhibition turn out when `CCCCc1nnc(NC(=O)CSc2nc(N)cc(=O)[nH]2)s1` was run?
A: The inhibition was 0.237% (inactive).

Q: With `COc1ccccc1CNC(=O)CNC(=O)c1cn(-c2ccccc2OC)c(=O)c2ccccc12` as the compound, how does the inhibition read?
A: Its inhibition is -0.592% (inactive).

Q: With `O=C(Nc1ccc(C2CC2(Cl)Cl)cc1)c1cccc([N+](=O)[O-])c1` (stereo unspecified) as the compound, how does the inhibition read?
A: The inhibition was 8.41% (inactive).

Q: With `Clc1cc(-c2ccc(/C=N/n3cnnc3)o2)ccc1Br` as the compound, how does the inhibition read?
A: Its inhibition is -4.91% (inactive).

Q: For `COC(=O)c1sc(C(F)(F)F)c(-c2ccccc2)c1S(=O)(=O)N(C)C`, which inhibition is on record?
A: The inhibition was -1.85% (inactive).

Q: How did the inhibition turn out when `COc1cc2c(cc1OC)C1C(=O)c3cc(OS(C)(=O)=O)c(OC)cc3C1N(C)C2=O` (stereo unspecified) was run?
A: The inhibition was -0.086% (inactive).

Q: How did the inhibition turn out when `O=C1NC(c2ccccc2)CCC1(Cl)Cl` (stereo unspecified) was run?
A: The inhibition was -0.102% (inactive).

Q: For `CN(C)C(=O)CCc1ccc2c3c([nH]c2c1)[C@]1(C)[C@@H](C(=O)N2CCCCC2)C[C@H](CC(=O)NCCC2=CCCCC2)C(=O)N1CC3`, which inhibition is on record?
A: The inhibition was -0.602% (inactive).

Q: Which inhibition does the source give for `O=S(=O)(NC1CCCCC1N1CCC(O)CC1)c1ccc(Cl)cc1` (stereo unspecified) here?
A: The inhibition was -0.646% (inactive).

Q: Which inhibition does the source give for `O=C(Cc1ccc(NC(=O)C2CCCN(C(=O)CCc3ccccc3)C2)cc1)Nc1ccc(C(=O)N2CCOCC2)cc1` (stereo unspecified) here?
A: The inhibition was -1.16% (inactive).

Q: How did the inhibition turn out when `COc1ccccc1N1CCN(CC(=O)NCCc2ccc(S(N)(=O)=O)cc2)CC1` was run?
A: Its inhibition is 1.11% (inactive).

Q: `C=C(C)CNC(=O)c1ccc(OC2CCN(C(=O)COC)CC2)cc1` was tested. Which inhibition did it give?
A: The inhibition was -0.166% (inactive).

Q: With `FC(F)(F)c1cc(C(F)(F)F)c2ccc(N3CCN(c4ccccc4)CC3)nc2n1` as the compound, how does the inhibition read?
A: The inhibition was -0.0994% (inactive).

Q: How did the inhibition turn out when `CCCn1c(N)c(N(CCOC)C(=O)C2CCCC2)c(=O)[nH]c1=O` was run?
A: Its inhibition is -0.787% (inactive).

Q: For `CSCCNC(=O)c1ccc2nc(Cc3ccccc3F)oc2c1`, which inhibition is on record?
A: Its inhibition is 0.068% (inactive).

Q: How did the inhibition turn out when `CCc1ccc(OCC(=O)OC(C)C(=O)NC2CC2)cc1` (stereo unspecified) was run?
A: The inhibition was -0.543% (inactive).

Q: For `Cc1cc(C)n(CC(C)NCc2c(C(=O)N3CCOCC3)nc3c(C)cccn23)n1` (stereo unspecified), which inhibition is on record?
A: The inhibition was 0.659% (inactive).

Q: With `COc1ccc(N2CCN(C(=O)c3ccc(N4CCCCS4(=O)=O)cc3)CC2)cc1` as the compound, how does the inhibition read?
A: The inhibition was -1.77% (inactive).

Q: With `C=CCOC(=O)N1CCC2CC1c1cc(-c3ccc(OC)cc3)ccc12` (stereo unspecified) as the compound, how does the inhibition read?
A: The inhibition was -0.353% (inactive).

Q: `C=CC(COCc1ccccc1)N(Cc1ccccc1)S(=O)(=O)c1ccccc1Br` (stereo unspecified) was tested. Which inhibition did it give?
A: The inhibition was 0.0215% (inactive).

Q: How did the inhibition turn out when `COc1c(C)cc(C(=O)C2CCCN(S(=O)(=O)c3c(C)noc3C)C2)cc1C` (stereo unspecified) was run?
A: Its inhibition is -2.46% (inactive).

Q: With `COc1cc(NC(=O)c2ccc3c(c2)OCO3)ccc1NC(=O)c1cccs1` as the compound, how does the inhibition read?
A: The inhibition was -2.17% (inactive).

Q: How did the inhibition turn out when `CN(C)c1ccc(CNC2C3CC4CC(C3)CC2C4)cc1` (stereo unspecified) was run?
A: Its inhibition is -1.31% (inactive).

Q: For `COc1ccccc1N(CC(=O)NC1CCCC1)C(=O)C1(C)CC(=O)N=C2C=CC(C)=CN21` (stereo unspecified), which inhibition is on record?
A: The inhibition was -1% (inactive).

Q: How did the inhibition turn out when `Cc1ccc(NC(=O)C2CC2c2ccccc2)cc1` (stereo unspecified) was run?
A: The inhibition was -0.307% (inactive).

Q: `CC(=O)C1=C(C)NC2=C(C(=O)CC(C)(C)C2)C1C` (stereo unspecified) was tested. Which inhibition did it give?
A: Its inhibition is -0.554% (inactive).

Q: For `CC(C)NC(=O)Nc1cccc2c1O[C@H](CN(C)S(=O)(=O)c1cccs1)[C@@H](C)CN([C@H](C)CO)C2=O`, which inhibition is on record?
A: Its inhibition is -1.8% (inactive).

Q: For `CC1CCCCC1NC(=O)CCS(=O)(=O)c1ccc2c(c1)NC(=O)CO2` (stereo unspecified), which inhibition is on record?
A: The inhibition was -0.536% (inactive).

Q: With `CCCc1nc2scc(-c3ccc(C)cc3)c2c(=O)n1N` as the compound, how does the inhibition read?
A: Its inhibition is -1.81% (inactive).

Q: Which inhibition does the source give for `COc1cccc2c(C)c(C(=O)O)[nH]c12` here?
A: Its inhibition is -0.62% (inactive).

Q: How did the inhibition turn out when `CSCC[C@H](NC(=O)NCc1cccs1)C(=O)O` was run?
A: The inhibition was 1.04% (inactive).

Q: How did the inhibition turn out when `O=C(O)c1ccc(-n2nc(-c3ccccc3)c3ccccc3c2=O)cc1` was run?
A: The inhibition was -0.73% (inactive).

Q: Which inhibition does the source give for `Cc1ccccc1CNC(=O)CCC(=O)N1Cc2ccccc2Oc2ncccc21` here?
A: Its inhibition is -3.11% (inactive).

Q: How did the inhibition turn out when `O=C(COc1coc(CN2CCN(c3ccccc3)CC2)cc1=O)N1CCc2ccccc21` was run?
A: The inhibition was -0.986% (inactive).

Q: Which inhibition does the source give for `CCN(CC)CCN1C(=O)C2C(C(=O)Nc3ccc(Br)cc3)C3C=CC2(O3)C1C(=O)NC1CCCCC1` (stereo unspecified) here?
A: The inhibition was 0.206% (inactive).

Q: With `CC(=O)c1nc(N2C(=O)C3CC=C(C)CC3C2=O)sc1C` (stereo unspecified) as the compound, how does the inhibition read?
A: Its inhibition is -0.266% (inactive).

Q: Which inhibition does the source give for `O=C(C1CCCO1)N1CCN(S(=O)(=O)c2ccc(Br)cc2)CC1` (stereo unspecified) here?
A: The inhibition was -0.919% (inactive).

Q: Which inhibition does the source give for `CCOc1cc(/C=N/NC(=O)c2ccc(CSc3nncn3C)cc2)ccc1OCC(=O)N1CCOCC1` here?
A: The inhibition was -3.73% (inactive).

Q: For `CCc1cccc(NC(=S)N(CCN(C)C)C2CCN(C(C)C)CC2)c1`, which inhibition is on record?
A: Its inhibition is -0.435% (inactive).

Q: How did the inhibition turn out when `COC(=O)c1sc(N2CCN(Cc3ccccc3)CC2)nc1N` was run?
A: Its inhibition is -1.78% (inactive).

Q: With `COC(C(=O)Nc1ccc(S(=O)(=O)Nc2ccc(C)c(C)c2)cc1)c1ccccc1` (stereo unspecified) as the compound, how does the inhibition read?
A: Its inhibition is -3.38% (inactive).

Q: How did the inhibition turn out when `CCN(CC)C(=O)CS(=O)CC(=O)Nc1cc(OCCOC)c(Cl)cc1Cl` (stereo unspecified) was run?
A: Its inhibition is -0.37% (inactive).

Reference: PubChem BioAssay AID504414 (Broad Institute, 2011)
